Experimental data as given in PMC2812024 (Journal of medicinal chemistry, 2008).
Where two headings read alike, the source gives them in different places. Where a SMILES comes first, the peptide text is derived from it. [ ]: non-standard residue; d: D form. The star is where a group is joined. Dmt = Cc1cc(O)cc(C)c1C[C@H](N)C(=O)O; Tic = O=C(O)[C@@H]1Cc2ccccc2CN1; NHBn = c1ccc(CN*)cc1

How the values were obtained:
μ-opioid receptor [1] = biological target: T1, μ-opioid receptor (Cavia porcellus, UniProt P97266); test: Electrically stimulated guinea-pig ileum; parameters: species or system guinea pigs
δ-opioid receptor [2] = biological target: T2, δ-opioid receptor (Mus musculus, UniProt P32300); test: Electrically stimulated mouse vas deferens; conditions: MVD
μ-opioid receptor [3] = biological target: T1, μ-opioid receptor; conditions: read-out: GPI IC50; μ agonism; ref Balboni et al.[5]; cited from earlier work
μ-opioid receptors = μ-opioid receptors (Rattus norvegicus, UniProt P33535); conditions: read-out: Receptor affinity Ki^μ; reference compounds; ref Balboni et al.[5]; cited from earlier work
δ-opioid receptors = δ-opioid receptors (Rattus norvegicus, UniProt P33533); conditions: ref Balboni et al.[5], cited from earlier work; for Ki: read-out: Receptor affinity Ki^δ, reference compounds
δ-opioid receptor [4] = biological target: T2, δ-opioid receptor; conditions: ref Balboni et al.[5], cited from earlier work
[5] = Enzymatic degradation in brain homogenate; assay type: in vitro ADME; conditions: 2 h, preliminary
mice [6] = test: Behavioural observation after icv injection; assay type: in vivo
[7] = Enzymatic degradation in plasma; assay type: in vitro ADME; conditions: 4 h, preliminary
mice [8] = test: Hot-plate test after icv injection; assay type: in vivo, Swiss-Webster mice
Procedure, shortened: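 Male Swiss-Webster mice (20–25 g); test compound in saline, 5 μL icv at bregma (needle 2.3–3 mm deep), placement checked after sacrifice. Latency to jump, lick or shake hind paws on a 55 °C plate at 10 min post-injection, then every 10 min; baseline 5–10 sec, cutoff 30 sec.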

mice [9] = test: Tail-flick test after icv injection; assay type: in vivo, Swiss-Webster mice
Procedure, shortened: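 Radiant heat on the dorsal tail surface of male Swiss-Webster mice (20–25 g), with latency to tail removal timed. Baseline 2–3 sec, cutoff 8 sec. Readings start 10 min after icv test compound (5 μL saline at bregma) and repeat every 10 min.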

[10] = 10 μg/mouse icv, sc naltrindole 3 mg/kg, naloxone 10 mg/kg 20 min before

T1 sequence (P97266 whole entry, looked up): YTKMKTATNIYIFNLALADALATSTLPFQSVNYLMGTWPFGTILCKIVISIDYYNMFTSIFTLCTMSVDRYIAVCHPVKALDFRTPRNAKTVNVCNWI
T2 sequence (P32300 whole entry): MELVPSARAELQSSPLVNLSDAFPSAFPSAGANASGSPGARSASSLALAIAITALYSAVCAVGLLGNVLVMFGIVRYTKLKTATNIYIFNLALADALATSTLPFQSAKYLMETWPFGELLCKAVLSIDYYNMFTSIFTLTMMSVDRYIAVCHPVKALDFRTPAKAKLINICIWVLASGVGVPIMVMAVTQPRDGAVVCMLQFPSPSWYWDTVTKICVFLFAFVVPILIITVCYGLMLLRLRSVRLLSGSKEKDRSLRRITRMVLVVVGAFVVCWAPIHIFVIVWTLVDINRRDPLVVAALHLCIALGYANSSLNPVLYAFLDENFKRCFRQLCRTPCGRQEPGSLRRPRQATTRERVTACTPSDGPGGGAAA
Chain of δ-opioid receptors (P33533 whole entry): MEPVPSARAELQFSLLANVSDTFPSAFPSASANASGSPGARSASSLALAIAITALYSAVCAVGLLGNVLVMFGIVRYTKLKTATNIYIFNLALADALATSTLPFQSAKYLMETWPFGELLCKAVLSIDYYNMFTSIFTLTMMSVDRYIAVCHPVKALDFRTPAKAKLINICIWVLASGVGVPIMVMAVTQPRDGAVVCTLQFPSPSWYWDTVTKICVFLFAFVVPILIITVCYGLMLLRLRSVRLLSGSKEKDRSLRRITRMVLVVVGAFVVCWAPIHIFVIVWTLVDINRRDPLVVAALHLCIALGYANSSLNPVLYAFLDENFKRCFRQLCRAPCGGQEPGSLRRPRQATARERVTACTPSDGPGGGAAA
Chain of μ-opioid receptors (P33535 whole entry): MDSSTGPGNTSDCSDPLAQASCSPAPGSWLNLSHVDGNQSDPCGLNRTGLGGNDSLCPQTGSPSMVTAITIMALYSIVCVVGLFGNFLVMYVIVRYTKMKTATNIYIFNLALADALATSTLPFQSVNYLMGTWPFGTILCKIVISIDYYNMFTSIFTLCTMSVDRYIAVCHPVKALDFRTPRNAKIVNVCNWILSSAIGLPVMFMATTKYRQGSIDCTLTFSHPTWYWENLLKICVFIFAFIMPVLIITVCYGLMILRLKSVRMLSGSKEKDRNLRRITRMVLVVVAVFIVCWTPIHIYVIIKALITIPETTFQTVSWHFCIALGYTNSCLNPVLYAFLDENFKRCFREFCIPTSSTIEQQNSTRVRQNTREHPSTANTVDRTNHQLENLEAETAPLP

Cc1cc(O)cc(C)c1C[C@H](N)C(=O)N1Cc2ccccc2C[C@H]1C(=O)N[C@@H](CC(=O)O)C(=O)N(C)c1ccccc1 [Compound 8, H-Dmt-Tic-Asp-N(Me)-Ph]
IC50 (μ-opioid receptor [1]): > 10000 nM

Cc1cc(O)cc(C)c1C[C@H](N)C(=O)N1Cc2ccccc2C[C@H]1C(=O)N[C@H](CC(=O)O)C(=O)N(C)c1ccccc1 [Compound 9, H-Dmt-Tic-D-Asp-N(Me)-Ph]
IC50 (μ-opioid receptor [1]): > 10000 nM

Cc1cc(O)cc(C)c1C[C@H](N)C(=O)N1Cc2ccccc2C[C@H]1C(=O)N[C@@H](CC(=O)O)C(=O)NCc1ccccc1 [Compound 13, H-Dmt-Tic-Asp-NH-Bzl] (H-[Dmt]-[Tic]-Asp-NHBn)
δ antagonist activity, lower than 2 (δ-opioid receptor [2]): 5 fold

H-Dmt-Tic-Gly-NH-Ph [Compound 1]
IC50 (μ-opioid receptor [3]): 2.57 nM | Ki (μ-opioid receptors): 0.16 nM | Ki (δ-opioid receptors): 0.042 nM | Selectivity Ki^μ/Ki^δ (δ-opioid receptors): 4 | IC50 (δ-opioid receptor [4]; read-out: MVD IC50, δ agonism): 3.02 nM

Cc1cc(O)cc(C)c1C[C@H](N)C(=O)N1Cc2ccccc2C[C@H]1C(=O)N[C@@H](CC(=O)O)c1nc2ccccc2n1C [Compound 10, H-Dmt-Tic-NH-(S)CH(CH2-COOH)-Bid(N^1-Me)]
μ agonism relative to 4 (μ-opioid receptor [1]; GPI): 1.7 fold | Stability to enzymic degradation [5]: fully stable | Convulsions (mice [6]; highest doses): convulsions | Behavioural effects in mice (mice [6]; same dose): sedated, quiet, easily handled, and moving slowly if at all | Stability to enzymic degradation [7]: fully stable | Reversal of analgesia by naltrindole and naloxone, hot-plate test (mice [8]; [10]): not in the hot-plate test | Analgesic effect, hot-plate test (mice [8]; icv injection, mice, Figure 1): dose dependent analgesic effect | Reversal of analgesia by naltrindole and naloxone, tail-flick test (mice [9]; [10]): reversed | Analgesic effect, tail-flick test (mice [9]; icv injection, mice, Figure 1): dose dependent analgesic effect

H-Dmt-Tic-Gly-NH-Bzl [Compound 2]
IC50 (μ-opioid receptor [3]): 2.69 nM | Ki (μ-opioid receptors): 0.16 nM | Ki (δ-opioid receptors): 0.031 nM | Selectivity Ki^μ/Ki^δ (δ-opioid receptors): 5 | MVD pA2 (δ-opioid receptor [4]; δ antagonism): 9.25

Cc1cc(O)cc(C)c1C[C@H](N)C(=O)N1Cc2ccccc2C[C@H]1C(=O)N[C@H](CC(=O)O)c1nc2ccccc2n1C [Compound 11, H-Dmt-Tic-NH-(R)CH(CH2-COOH)-Bid(N^1-Me)]
IC50 (μ-opioid receptor [1]): > 10000 nM
